From ChEMBL document CHEMBL1145397, “Structure-activity relationships of a series of analogs of the endozepine octadecaneuropeptide (ODN(11)(-)(18)) on neurosteroid biosynthesis by hypothalamic explants” (2007)
Calls of active or inactive are those of the source. No cut-off for these calls is given here.

How the values were obtained:
[1] = test system: Hypothalamus; test: Effect on neurosteroid biosynthesis assessed as conversion of [3H]pregnenolone to 17-Hydroxypregnenolone in frog hyphalamic explats at 1 uM after 2 hrs relative to control; type: functional, Pelophylax lessonae
Procedure, shortened: (§1)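 Frog hypothalamic explants, preincubated 15 min in HEPES/bicarbonate Ringer's (glucose, BSA, 95% O2/5% CO2, pH 7.4), then incubated 2 h at 24 °C with 10^-6 M [3H]pregnenolone in 4% propylene glycol, with or without peptide. Reaction stopped with trichloroacetic acid; steroids extracted in dichloromethane and resolved by RP-HPLC radioactivity profiles. Values are % of steroid formed without peptide, mean ± SEM of independent experiments.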

[2] = test system: Hypothalamus; test: Effect on neurosteroid biosynthesis assessed as conversion of [3H]pregnenolone to progesterone in frog hyphalamic explats at 1 uM after 2 hrs relative control; type: functional, Pelophylax lessonae; procedure, shortened: as §1
[3] = test system: Hypothalamus; test: Effect on neurosteroid biosynthesis assessed as conversion of [3H]pregnenolone to 17-Hydroxypregnenolone in frog hyphalamic explats at 10 uM after 2 hrs relative to control; type: functional, Pelophylax lessonae; procedure, shortened: as §1
[4] = test system: Hypothalamus; test: Effect on neurosteroid biosynthesis assessed as conversion of [3H]pregnenolone to progesterone in frog hyphalamic explats at 10 uM after 2 hrs relative control; type: functional, Pelophylax lessonae; procedure, shortened: as §1
[5] = test system: Hypothalamus; test: Effect on neurosteroid biosynthesis in frog hyphalamic explats at 1 uM after 2 hrs in presence of CBR antagonist flumazenil; type: functional, tissue-based; conditions: Pelophylax lessonae; procedure, shortened: as §1

Row | Compound | Activity [1] [%] | Activity [2] [%] | Activity [3] [%] | Activity [4] [%] | Activity [5]
1 | CC(C)C[C@@H]1NC(=O)CNC(=O)[C@@H]2CCCN2C(=O)[C@H](CCCNC(=N)N)NC(=O)[C@H](CCCCN)NC(=O)[C@H](CC(C)C)NC(=O)[C@H](CC(=O)O)NC(=O)[C@H](CC(C)C)NC1=O | 246.9 | 271.9 | – | – | –
2 | CC(C)C[C@@H]1NC(=O)CNC(=O)[C@@H]2CCCN2C(=O)[C@H](CCCNC(=N)N)NC(=O)[C@H](CCCCN)NC(=O)[C@H](CC(C)C)NC(=O)[C@H](CC(=O)O)NC(=O)[C@@H](CC(C)C)NC1=O | – | – | 99.9 | 99.7 | –
3 | CC(C)C[C@@H]1NC(=O)CNC(=O)[C@H]2CCCN2C(=O)[C@H](CCCNC(=N)N)NC(=O)[C@H](CCCCN)NC(=O)[C@H](CC(C)C)NC(=O)[C@H](CC(=O)O)NC(=O)[C@@H](CC(C)C)NC1=O | – | – | – | – | inactive
4 | H-APGLLDLK-OH [APGLLDLK] | 402.7 | 276.5 | – | – | –
5 | H-GLLDL-OH | 98.9 | 116.5 | – | – | –
6 | H-GLLDLK-OH | 366.6 | 266.6 | – | – | –
7 | H-LLDLK-OH | 103.6 | 103.8 | – | – | –
8 | H-PGLLD-OH | 101.3 | 101.4 | – | – | –
9 | H-PGLLDL-OH | 117.5 | 137 | – | – | –
10 | H-PGLLDLK-OH [PGLLDLK] | 400.2 | 282.1 | – | – | –
11 | H-QATVGDVNTDRPGLLDLK-OH [QATVGDVNTDRPGLLDLK] | 465.3 | 382.7 | – | – | –
12 | H-RAGLLDLK-OH | 405 | 265.2 | – | – | –
13 | H-RPALLDLK-OH | 126 | 99 | – | – | –
14 | H-RPGALDLK-OH | 97.1 | 104.7 | – | – | –
15 | H-RPGLADLK-OH | 92.8 | 108.5 | – | – | –
16 | H-RPGLL-OH | 97.1 | 99.6 | – | – | –
17 | H-RPGLLALK-OH | 103.6 | 100.4 | – | – | –
18 | H-RPGLLD-OH | 98.2 | 98.6 | – | – | –
19 | H-RPGLLDAK-OH | 99.5 | 103.2 | – | – | –
20 | H-RPGLLDL-OH | 131.5 | 136.6 | – | – | –
21 | H-RPGLLDLA-OH | 126 | 137 | – | – | –
22 | H-RPGLLDLK-OH | 410.5 | 281.7 | – | – | inactive
